Active and inactive are the calls of the source. The calls are words filed in the database; no cut-off is given here.
Key:
[1] = target: Inhibitor of nuclear factor kappa-B kinase subunit epsilon (Homo sapiens, UniProt Q14164); assay: Inhibition of IKKi
[2] = target: T1, Cell division cycle 7-related protein kinase (Homo sapiens, UniProt O00311); assay: Inhibition of human Cdc7 assessed as inhibition of rate of phosphorylation of Mcm2 protein
[3] = target: Serine/threonine-protein kinase 26 (Homo sapiens, UniProt Q9P289); assay: Inhibition of MST4
[4] = test system: HeLa; assay: Inhibition of DNA synthesis in human HeLa cells at 3 uM assessed as bromodeoxyuridine incorporation after 3 hrs; assay type: functional; set-up: scale not given: the % may be the effect or the level left
Method in brief: (§1)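 Logarithmically growing HeLa cells exposed to 3 µM for set times, labelled with 50 µM BrdU, fixed in 70% ethanol. DNA content by propidium iodide with RNase A, 30 min at 37 °C; BrdU by FITC anti-BrdU after 2N HCl denaturation; percent positive cells by FACS.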

[5] = target: Cytochrome P450 1A2 (Homo sapiens, UniProt P05177); assay: Inhibition of human CYP1A2; assay type: ADME
[6] = target: Cytochrome P450 3A4 (Homo sapiens, UniProt P08684); assay: Inhibition of human CYP3A4; assay type: ADME
[7] = target: T1, Cell division cycle 7-related protein kinase; assay: Inhibition of human Cdc7 in human A2780 cells assessed as inhibition of Ser53 phosphorylation of Mcm2 protein at 3 uM up to 24 hrs; assay type: cell-based
Method in brief: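 Time course in A2780 cells held at 3 µM for up to 24 h. Extracts were made in 50 mmol/L Tris-HCl pH 6.8, 1% SDS, 1 mmol/L DTT with 10 s sonication, loaded at 15 µg per lane, and immunoblotted with antiphosphopeptide antibodies to MCM2 Ser40 and Ser53. Cleaved caspase 3 was also probed.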

[8] = test system: HT-29; assay: Antiproliferative activity against human HT-29 cells after 72 hrs by luciferase based assay; assay type: functional, cell-based; details: HT-29, 72 h
Method in brief: (§2)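 Cells seeded at 2500–5000/well in complete medium (RPMI1640, McCoy's or DMEM with 10% FCS, by line); compound added after 24 h, 72 h at 37 °C, 5% CO2.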

[9] = target: Serine/threonine-protein kinase Chk1 (Homo sapiens, UniProt O14757); assay: Inhibition of CHK1
[10] = target: Protein kinase C beta type (Homo sapiens, UniProt P05771); assay: Inhibition of PKCbeta
[11] = Antiproliferative activity against mouse NIH/3T3 cells after 72 hrs by luciferase based assay; assay type: cell-based; details: NIH3T3, 72 h; method in brief: as §2
[12] = test system: HeLa; assay: Inhibition of DNA synthesis in human HeLa cells at 3 uM assessed as bromodeoxyuridine incorporation; assay type: functional; set-up: scale not given: the % may be the effect or the level left; method in brief: as §1
[13] = target: Cytochrome P450 2C8 (Homo sapiens, UniProt P10632); assay: Inhibition of human CYP2C8; assay type: ADME
[14] = target: Hepatocyte growth factor receptor (Homo sapiens, UniProt P08581); assay: Inhibition of MET
[15] = test system: HeLa; assay: Inhibition of DNA synthesis in human HeLa cells at 3 uM assessed as bromodeoxyuridine incorporation after 24 hrs; assay type: functional; set-up: scale not given: the % may be the effect or the level left; method in brief: as §1
[16] = target: cAMP-dependent protein kinase catalytic subunit alpha (Homo sapiens, UniProt P17612); assay: Inhibition of PKAalpha
[17] = target: Cytochrome P450 2C9 (Homo sapiens, UniProt P11712); assay: Inhibition of human CYP2C9; assay type: ADME
[18] = Cmax in nu/nu mouse at 10 mg/kg, po administered as single dose; assay type: ADME, organism-based; set-up: dose 10 mg/kg, route oral; details: in vivo
Method in brief: (§3)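 Single iv or oral dose in 5% dextrose to overnight-fasted animals. Nu/Nu mice: males, 3 per route, saphenous bleeds to 24 h. Han-Wistar rats: males, 3 per route, jugular bleeds to 24 h. Beagle dogs: 2 per sex, iv and po crossover 2 weeks apart, jugular bleeds to 48 h. Plasma by LC/MS/MS; noncompartmental parameters, AUC by linear trapezoid with extrapolation.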

[19] = target: Mitogen-activated protein kinase 1 (Homo sapiens, UniProt P28482)
[20] = test system: HeLa; assay: Inhibition of DNA synthesis in human HeLa cells at 3 uM assessed as bromodeoxyuridine incorporation after 9 hrs; assay type: functional; set-up: scale not given: the % may be the effect or the level left; method in brief: as §1
[21] = target: Tyrosine-protein kinase ABL1 (Homo sapiens, UniProt P00519); assay: Inhibition of ABL
[22] = Tmax in nu/nu mouse at 10 mg/kg, po administered as single dose; assay type: ADME, organism-based; set-up: dose 10 mg/kg, route oral; details: in vivo
Method in brief: (§4)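 Overnight-fasted male Nu/Nu mice got a single 10 mg/kg dose in 5% dextrose, iv or po, three mice per route. Saphenous blood was drawn at 0.083 (iv) or 0.25 (po), 0.5, 1, 6 and 24 h. Plasma was assayed by LC/MS/MS and analysed noncompartmentally. Tmax is the observed peak time, Vss = CL·MRT, and F is the ratio of dose-normalized AUC∞ po/iv.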

[23] = Oral bioavailability in nu/nu mouse at 10 mg/kg administered as single dose; assay type: ADME, organism-based; details: in vivo; method in brief: as §4
[24] = Tmax in Wistar rat at 20 mg/kg, po administered as single dose; details: in vivo
[25] = test system: Mus musculus; assay: Inhibition of human Cdc7 in human A2780 cells xenografted in CDI nu/nu mouse assessed as inhibition of Ser40 phosphorylation of Mcm2 protein at 60 mg/kg, po first dose administered at 6 hrs and second dose 3 hrs after first dose by Western blot; assay type: functional, organism-based; set-up: dose 60 mg/kg
Method in brief: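 Mice bearing A2780 xenografts given two oral doses of 60 mg/kg, the second 3 h after the first, over 6 h, or vehicle. Explanted tumors blotted for Mcm2 phospho-Ser40 and phospho-Ser53, with total MCM2 and tubulin as loading controls.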

[26] = Half life in Beagle dog at 5 mg/kg, iv administered as single dose; assay type: ADME, organism-based, Canis lupus familiaris; set-up: dose 5 mg/kg, route intravenous; details: in vivo; method in brief: as §3
[27] = Clearance in Beagle dog at 5 mg/kg, iv administered as single dose; assay type: ADME, organism-based, Canis lupus familiaris; set-up: dose 5 mg/kg, route intravenous; details: in vivo; method in brief: as §3
[28] = Inhibition of Cdk2E
[29] = AUC (0 to infinity) in nu/nu mouse at 10 mg/kg, po administered as single dose; assay type: ADME, organism-based; set-up: time infinity, dose 10 mg/kg, route oral; details: plasma; method in brief: as §3
[30] = Inhibition of CK2
[31] = test system: Rattus norvegicus; assay: AUC (0 to infinity) in Wistar rat at 10 mg/kg, iv administered as single dose; assay type: ADME, organism-based, Plasma; set-up: time infinity, dose 10 mg/kg, route intravenous; details: in vivo; method in brief: as §3
[32] = Renal clearance in Beagle dog at 5 mg/kg, iv administered as single dose; assay type: ADME, organism-based, Canis lupus familiaris, Kidney; set-up: dose 5 mg/kg, route intravenous; details: in vivo, read-out: CL_renal (converted)
Method in brief: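 Overnight-fasted Beagle dogs, 2 per sex, in a crossover design: 5 mg/kg iv and 10 mg/kg po, two weeks apart, in 5% dextrose. Jugular blood was drawn up to 48 h, and urine was collected over 0–8, 8–24 and 24–48 h. Samples were assayed by LC/MS/MS and analysed noncompartmentally.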

[33] = AUC (0 to infinity) in Beagle dog at 10 mg/kg, po administered as single dose; assay type: ADME, organism-based, Canis lupus familiaris; set-up: time infinity, dose 10 mg/kg, route oral; details: plasma; method in brief: as §3
[34] = Inhibition of Cdk1b
[35] = target: Serine/threonine-protein kinase NIM1 (Homo sapiens, UniProt Q8IY84); assay: Inhibition of NIM1
[36] = Antiproliferative activity against human NCI-H929 cells after 72 hrs by luciferase based assay; assay type: functional, cell-based; details: NCI-H929, 72 h; method in brief: as §2
[37] = target: Serine/threonine-protein kinase Nek6 (Homo sapiens, UniProt Q9HC98); assay: Inhibition of NEK6
Chain of Serine/threonine-protein kinase Nek6 (Q9HC98 whole entry): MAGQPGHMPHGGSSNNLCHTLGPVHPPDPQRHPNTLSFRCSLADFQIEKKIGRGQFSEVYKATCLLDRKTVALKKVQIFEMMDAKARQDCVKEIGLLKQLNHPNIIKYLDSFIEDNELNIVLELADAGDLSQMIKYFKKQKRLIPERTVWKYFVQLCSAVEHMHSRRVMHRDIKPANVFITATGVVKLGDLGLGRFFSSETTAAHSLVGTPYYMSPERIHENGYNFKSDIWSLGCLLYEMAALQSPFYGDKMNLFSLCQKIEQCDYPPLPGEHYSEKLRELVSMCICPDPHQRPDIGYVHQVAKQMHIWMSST

Chain of Hepatocyte growth factor receptor (P08581 whole entry): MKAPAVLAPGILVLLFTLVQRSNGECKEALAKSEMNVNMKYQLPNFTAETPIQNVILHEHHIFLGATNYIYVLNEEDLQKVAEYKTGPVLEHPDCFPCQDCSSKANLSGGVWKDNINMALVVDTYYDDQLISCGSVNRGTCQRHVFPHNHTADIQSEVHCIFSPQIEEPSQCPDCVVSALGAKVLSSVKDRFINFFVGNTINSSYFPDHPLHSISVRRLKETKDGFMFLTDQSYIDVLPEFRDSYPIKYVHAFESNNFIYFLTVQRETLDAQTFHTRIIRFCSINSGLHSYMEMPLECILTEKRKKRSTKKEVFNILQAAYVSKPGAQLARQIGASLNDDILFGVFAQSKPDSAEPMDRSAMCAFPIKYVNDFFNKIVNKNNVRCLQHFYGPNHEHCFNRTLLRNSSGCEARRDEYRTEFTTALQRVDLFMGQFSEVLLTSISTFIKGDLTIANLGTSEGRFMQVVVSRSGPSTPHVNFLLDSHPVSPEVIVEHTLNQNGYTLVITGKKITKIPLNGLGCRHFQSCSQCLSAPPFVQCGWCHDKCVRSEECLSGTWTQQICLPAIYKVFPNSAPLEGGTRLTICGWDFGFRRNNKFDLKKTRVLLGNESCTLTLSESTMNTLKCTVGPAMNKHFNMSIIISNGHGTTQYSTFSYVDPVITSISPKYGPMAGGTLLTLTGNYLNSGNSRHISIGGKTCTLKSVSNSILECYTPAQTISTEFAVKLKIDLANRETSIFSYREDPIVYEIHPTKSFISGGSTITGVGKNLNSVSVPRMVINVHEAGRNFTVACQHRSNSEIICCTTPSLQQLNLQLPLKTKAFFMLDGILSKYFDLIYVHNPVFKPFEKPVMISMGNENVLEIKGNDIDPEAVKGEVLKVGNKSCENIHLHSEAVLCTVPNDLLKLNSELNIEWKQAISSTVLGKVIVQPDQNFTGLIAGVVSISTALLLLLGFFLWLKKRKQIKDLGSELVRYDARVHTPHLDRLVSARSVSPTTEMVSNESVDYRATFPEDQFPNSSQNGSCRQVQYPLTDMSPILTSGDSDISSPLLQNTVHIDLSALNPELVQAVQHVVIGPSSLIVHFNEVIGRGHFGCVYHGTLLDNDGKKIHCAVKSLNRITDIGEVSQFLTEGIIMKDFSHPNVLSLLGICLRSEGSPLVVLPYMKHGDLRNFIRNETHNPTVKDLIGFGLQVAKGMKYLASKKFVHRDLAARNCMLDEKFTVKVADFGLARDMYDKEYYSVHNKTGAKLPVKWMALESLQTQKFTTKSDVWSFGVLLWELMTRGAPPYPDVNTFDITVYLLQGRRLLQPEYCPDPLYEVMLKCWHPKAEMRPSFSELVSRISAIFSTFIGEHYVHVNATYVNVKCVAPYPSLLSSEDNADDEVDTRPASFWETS
Chain of Cytochrome P450 2C8 (P10632 whole entry): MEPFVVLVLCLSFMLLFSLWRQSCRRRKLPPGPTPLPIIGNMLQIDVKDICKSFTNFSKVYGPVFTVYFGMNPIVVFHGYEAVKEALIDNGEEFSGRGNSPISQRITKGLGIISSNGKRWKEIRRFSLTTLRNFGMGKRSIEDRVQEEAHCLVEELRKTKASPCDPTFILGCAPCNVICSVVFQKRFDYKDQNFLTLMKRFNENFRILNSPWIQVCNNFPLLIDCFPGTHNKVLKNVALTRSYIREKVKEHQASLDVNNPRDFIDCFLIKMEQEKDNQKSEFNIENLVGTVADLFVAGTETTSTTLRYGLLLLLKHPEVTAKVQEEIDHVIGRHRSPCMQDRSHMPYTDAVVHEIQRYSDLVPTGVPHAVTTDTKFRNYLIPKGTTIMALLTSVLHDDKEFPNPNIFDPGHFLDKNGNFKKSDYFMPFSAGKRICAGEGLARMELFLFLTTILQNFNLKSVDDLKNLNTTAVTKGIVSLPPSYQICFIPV
Chain of Protein kinase C beta type (P05771 whole entry): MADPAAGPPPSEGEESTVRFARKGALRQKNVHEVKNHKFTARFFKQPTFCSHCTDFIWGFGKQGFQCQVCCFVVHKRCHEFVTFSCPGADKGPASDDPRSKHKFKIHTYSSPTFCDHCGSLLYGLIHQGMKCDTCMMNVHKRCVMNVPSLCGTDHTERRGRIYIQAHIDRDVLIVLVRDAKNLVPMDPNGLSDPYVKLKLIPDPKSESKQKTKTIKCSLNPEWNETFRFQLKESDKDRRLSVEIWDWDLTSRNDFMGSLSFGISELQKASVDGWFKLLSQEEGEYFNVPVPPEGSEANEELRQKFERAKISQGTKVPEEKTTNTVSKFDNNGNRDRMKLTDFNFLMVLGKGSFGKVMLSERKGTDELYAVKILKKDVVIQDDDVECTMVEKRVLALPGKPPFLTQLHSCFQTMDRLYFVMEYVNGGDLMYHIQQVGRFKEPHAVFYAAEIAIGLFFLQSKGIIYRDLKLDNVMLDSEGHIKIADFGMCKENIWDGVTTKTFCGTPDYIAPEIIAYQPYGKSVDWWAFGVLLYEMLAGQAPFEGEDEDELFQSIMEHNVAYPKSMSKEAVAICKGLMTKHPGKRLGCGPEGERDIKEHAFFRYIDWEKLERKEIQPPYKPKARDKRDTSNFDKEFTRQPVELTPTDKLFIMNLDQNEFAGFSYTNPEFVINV
Chain of Inhibitor of nuclear factor kappa-B kinase subunit epsilon (Q14164 whole entry): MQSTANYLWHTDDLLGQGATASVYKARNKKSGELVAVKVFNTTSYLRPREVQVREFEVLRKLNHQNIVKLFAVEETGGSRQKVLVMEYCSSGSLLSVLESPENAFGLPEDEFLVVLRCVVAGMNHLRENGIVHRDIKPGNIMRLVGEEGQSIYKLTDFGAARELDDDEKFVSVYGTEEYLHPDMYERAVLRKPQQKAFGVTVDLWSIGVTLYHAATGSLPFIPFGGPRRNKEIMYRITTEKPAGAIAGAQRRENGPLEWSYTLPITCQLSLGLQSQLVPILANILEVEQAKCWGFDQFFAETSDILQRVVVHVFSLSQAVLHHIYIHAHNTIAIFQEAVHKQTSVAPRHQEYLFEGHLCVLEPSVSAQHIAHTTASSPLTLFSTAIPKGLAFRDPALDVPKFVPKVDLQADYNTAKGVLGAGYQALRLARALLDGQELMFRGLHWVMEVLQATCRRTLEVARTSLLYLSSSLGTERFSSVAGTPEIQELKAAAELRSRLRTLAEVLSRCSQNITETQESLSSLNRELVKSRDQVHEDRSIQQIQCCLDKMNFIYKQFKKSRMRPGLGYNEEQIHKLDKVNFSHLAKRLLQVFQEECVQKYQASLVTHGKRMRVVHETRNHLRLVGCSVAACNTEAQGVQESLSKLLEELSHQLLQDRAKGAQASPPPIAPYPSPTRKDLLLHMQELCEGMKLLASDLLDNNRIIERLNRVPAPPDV
Chain of Serine/threonine-protein kinase 26 (Q9P289 whole entry): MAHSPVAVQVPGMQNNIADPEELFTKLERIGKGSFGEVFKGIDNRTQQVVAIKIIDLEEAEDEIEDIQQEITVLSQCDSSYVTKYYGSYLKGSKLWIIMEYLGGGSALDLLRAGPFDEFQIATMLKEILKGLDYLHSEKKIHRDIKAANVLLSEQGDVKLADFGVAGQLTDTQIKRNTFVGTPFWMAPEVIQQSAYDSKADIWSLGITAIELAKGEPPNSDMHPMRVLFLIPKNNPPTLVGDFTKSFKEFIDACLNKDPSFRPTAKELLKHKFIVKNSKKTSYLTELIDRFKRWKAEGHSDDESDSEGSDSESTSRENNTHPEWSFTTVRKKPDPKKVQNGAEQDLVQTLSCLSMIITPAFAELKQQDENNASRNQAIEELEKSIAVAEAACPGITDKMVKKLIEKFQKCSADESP
Chain of Cytochrome P450 2C9 (P11712 whole entry): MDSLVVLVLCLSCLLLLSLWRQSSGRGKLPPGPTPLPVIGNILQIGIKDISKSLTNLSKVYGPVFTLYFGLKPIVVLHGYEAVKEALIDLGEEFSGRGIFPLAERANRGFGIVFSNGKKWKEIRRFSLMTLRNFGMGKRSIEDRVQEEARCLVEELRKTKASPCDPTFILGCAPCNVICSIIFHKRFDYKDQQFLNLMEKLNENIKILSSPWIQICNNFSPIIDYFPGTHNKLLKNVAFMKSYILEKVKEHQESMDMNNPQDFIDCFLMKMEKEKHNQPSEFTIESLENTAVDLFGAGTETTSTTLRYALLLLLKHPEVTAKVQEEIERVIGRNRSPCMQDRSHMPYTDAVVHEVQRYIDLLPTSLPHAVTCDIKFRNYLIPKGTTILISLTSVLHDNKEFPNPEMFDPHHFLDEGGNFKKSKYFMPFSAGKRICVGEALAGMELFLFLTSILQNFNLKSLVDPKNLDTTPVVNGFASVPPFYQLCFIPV
Chain of Serine/threonine-protein kinase Chk1 (O14757 whole entry): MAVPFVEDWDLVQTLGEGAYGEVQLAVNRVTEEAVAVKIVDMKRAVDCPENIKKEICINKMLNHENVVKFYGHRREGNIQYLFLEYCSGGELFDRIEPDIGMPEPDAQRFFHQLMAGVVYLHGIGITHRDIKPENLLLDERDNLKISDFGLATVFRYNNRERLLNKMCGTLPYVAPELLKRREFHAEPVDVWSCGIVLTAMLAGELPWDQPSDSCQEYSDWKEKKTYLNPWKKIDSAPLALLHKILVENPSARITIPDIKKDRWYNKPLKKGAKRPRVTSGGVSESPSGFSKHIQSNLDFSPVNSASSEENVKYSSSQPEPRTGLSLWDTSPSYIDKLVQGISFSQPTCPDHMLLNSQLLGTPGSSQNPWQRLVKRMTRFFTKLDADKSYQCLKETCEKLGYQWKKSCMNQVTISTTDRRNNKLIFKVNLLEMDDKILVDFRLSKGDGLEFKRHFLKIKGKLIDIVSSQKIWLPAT

`Nc1nccc(-c2cc3c([nH]2)[C@@H](CCF)CNC3=O)n1` gave an IC50 [1] of over 4 µM, an IC50 [2] of 0.002 µM and an IC50 [3] of over 4 µM. The Activity [4] was 28%, the Activity [5] was “Not Active” and the Activity [6] was “Not Active”. For the same compound, the Activity [7] was “Active”, the IC50 [8] was 4.1 µM and the IC50 [9] was over 4 µM. It also gave an IC50 [10] of 1.15 µM, an IC50 [11] of 2.5 µM and an Activity [12] of 35%. The Activity [13] was “Not Active”, the IC50 [14] was over 4 µM and the Activity [15] was 3%. For the same compound, the IC50 [16] was over 4 µM, the Activity [17] was “Not Active” and the Cmax [18] was 2600 nM. For the same compound, the IC50 [19] was 0.846 µM, the Activity [20] was 6% and the IC50 [21] was over 4 µM. It also gave a Tmax [22] of 30 min, a bioavailability [23] of 53% and a Tmax [24] of 18 min. The Activity [25] was “Active”, the half-life [26] was 36 min and the clearance [27] was 53.3 mL/min/kg. It also gave an IC50 [28] of 0.67 µM, an AUC(0-inf) [29] of 5 µM·h and an IC50 [30] of 0.359 µM. For the same compound, the AUC [31] was 19.9 µM·h, the CL renal [32] was 6.67 mL/min/kg and the AUC(0-inf) [33] was 6.4 µM·h. For the same compound, the IC50 [34] was 0.03 µM, the IC50 [35] was over 4 µM and the IC50 [36] was 1.2 µM. For the same compound, the IC50 [37] was over 4 µM.
